Test results published in ChEMBL document CHEMBL4689842, “EUbOPEN Chemogenomics Library wave 1” (2021).

Tested on: Fibroblast
Experiment: Multiplex assay against human fibroblast
Format: toxicity, cell-based
Method in brief: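 Four dyes were applied at seeding to live cells: Hoechst33342, BioTracker Green Microtubule Cytoskeleton Dye, MitoTracker Red and Annexin V Alexa Fluor 680. Imaging after compound addition used a CQ1 microscope at 37°C and 5% CO2. CellPathfinder machine-learning gating then sorted cells into Hoechst high-intensity objects or normal cells, normal cells into healthy, pyknosed or fragmented nuclei, and pyknosed cells into mitotic or apoptotic, with tubulin, mitochondrial-mass and membrane-permeability phenotypes given as per cents of healthy-nucleus cells.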

[1] = 12 h, 1 µM, compound concentration 1 uM, replicate 1
[2] = 12 h, 1 µM, compound concentration 1 uM, replicate 2
[3] = 12 h, 10 µM, compound concentration 10 uM, replicate 1
[4] = 12 h, 10 µM, compound concentration 10 uM, replicate 2
[5] = 24 h, 1 µM, compound concentration 1 uM, replicate 1
[6] = 24 h, 1 µM, compound concentration 1 uM, replicate 2
[7] = 24 h, 10 µM, compound concentration 10 uM, replicate 1
[8] = 24 h, 10 µM, compound concentration 10 uM, replicate 2
[9] = 48 h, 1 µM, compound concentration 1 uM, replicate 1
[10] = 48 h, 1 µM, compound concentration 1 uM, replicate 2
[11] = 48 h, 10 µM, compound concentration 10 uM, replicate 1
[12] = 48 h, 10 µM, compound concentration 10 uM, replicate 2

## CC(C)c1cc(Nc2nc(N3CCC[C@H](N)C3)ncc2C(N)=O)cc(C(C)C)n1
[1]
  Population Apoptotic (%): 57%
  Population Fragmented Nuclei (%): 33%
  Population Healthy Nuclei (%): 36%
  Population Hoechst High Intensity Objects (%): 13%
  Population Membrane Permeable-Phenotype (%): 22%
  Population Mitochondria Different-Phenotype (%): 22%
  Population Mitotic Cells (%): 42%
  Population Normal (%): 86%
  Population Pyknosed Nuclei (%): 30%
  Population Tubulin-Different-Phenotype (%): 82%
  Total Cell Count: 127
[2]
  Population Apoptotic (%): 44%
  Population Fragmented Nuclei (%): 12%
  Population Healthy Nuclei (%): 75%
  Population Hoechst High Intensity Objects (%): 9%
  Population Membrane Permeable-Phenotype (%): 16%
  Population Mitochondria Different-Phenotype (%): 92%
  Population Mitotic Cells (%): 55%
  Population Normal (%): 90%
  Population Pyknosed Nuclei (%): 12%
  Population Tubulin-Different-Phenotype (%): 96%
  Total Cell Count: 82
[3]
  Population Apoptotic (%): 59%
  Population Fragmented Nuclei (%): 30%
  Population Healthy Nuclei (%): 37%
  Population Hoechst High Intensity Objects (%): 28%
  Population Membrane Permeable-Phenotype (%): 34%
  Population Mitochondria Different-Phenotype (%): 30%
  Population Mitotic Cells (%): 40%
  Population Normal (%): 71%
  Population Pyknosed Nuclei (%): 31%
  Population Tubulin-Different-Phenotype (%): 76%
  Total Cell Count: 96
[4]
  Population Apoptotic (%): 65%
  Population Fragmented Nuclei (%): 19%
  Population Healthy Nuclei (%): 31%
  Population Hoechst High Intensity Objects (%): 14%
  Population Membrane Permeable-Phenotype (%): 100%
  Population Mitochondria Different-Phenotype (%): 93%
  Population Mitotic Cells (%): 34%
  Population Normal (%): 85%
  Population Pyknosed Nuclei (%): 48%
  Population Tubulin-Different-Phenotype (%): 100%
  Total Cell Count: 55
[5]
  Population Apoptotic (%): 48%
  Population Fragmented Nuclei (%): 30%
  Population Healthy Nuclei (%): 32%
  Population Hoechst High Intensity Objects (%): 25%
  Population Membrane Permeable-Phenotype (%): 17%
  Population Mitochondria Different-Phenotype (%): 14%
  Population Mitotic Cells (%): 51%
  Population Normal (%): 74%
  Population Pyknosed Nuclei (%): 36%
  Population Tubulin-Different-Phenotype (%): 77%
  Total Cell Count: 143
[6]
  Population Apoptotic (%): 26%
  Population Fragmented Nuclei (%): 10%
  Population Healthy Nuclei (%): 68%
  Population Hoechst High Intensity Objects (%): 5%
  Population Membrane Permeable-Phenotype (%): 30%
  Population Mitochondria Different-Phenotype (%): 96%
  Population Mitotic Cells (%): 73%
  Population Normal (%): 94%
  Population Pyknosed Nuclei (%): 20%
  Population Tubulin-Different-Phenotype (%): 94%
  Total Cell Count: 77
[7]
  Population Apoptotic (%): 63%
  Population Fragmented Nuclei (%): 26%
  Population Healthy Nuclei (%): 42%
  Population Hoechst High Intensity Objects (%): 25%
  Population Membrane Permeable-Phenotype (%): 17%
  Population Mitochondria Different-Phenotype (%): 44%
  Population Mitotic Cells (%): 36%
  Population Normal (%): 75%
  Population Pyknosed Nuclei (%): 31%
  Population Tubulin-Different-Phenotype (%): 82%
  Total Cell Count: 92
[8]
  Population Apoptotic (%): 84%
  Population Fragmented Nuclei (%): 23%
  Population Healthy Nuclei (%): 23%
  Population Hoechst High Intensity Objects (%): 17%
  Population Membrane Permeable-Phenotype (%): 100%
  Population Mitochondria Different-Phenotype (%): 90%
  Population Mitotic Cells (%): 16%
  Population Normal (%): 82%
  Population Pyknosed Nuclei (%): 53%
  Population Tubulin-Different-Phenotype (%): 100%
  Total Cell Count: 57
[9]
  Population Apoptotic (%): 70%
  Population Fragmented Nuclei (%): 29%
  Population Healthy Nuclei (%): 40%
  Population Hoechst High Intensity Objects (%): 37%
  Population Membrane Permeable-Phenotype (%): 34%
  Population Mitochondria Different-Phenotype (%): 7%
  Population Mitotic Cells (%): 30%
  Population Normal (%): 62%
  Population Pyknosed Nuclei (%): 29%
  Population Tubulin-Different-Phenotype (%): 68%
  Total Cell Count: 162
[10]
  Population Apoptotic (%): 42%
  Population Fragmented Nuclei (%): 33%
  Population Healthy Nuclei (%): 56%
  Population Hoechst High Intensity Objects (%): 33%
  Population Membrane Permeable-Phenotype (%): 9%
  Population Mitochondria Different-Phenotype (%): 1%
  Population Mitotic Cells (%): 57%
  Population Normal (%): 66%
  Population Pyknosed Nuclei (%): 10%
  Population Tubulin-Different-Phenotype (%): 58%
  Total Cell Count: 204
[11]
  Population Apoptotic (%): 95%
  Population Fragmented Nuclei (%): 43%
  Population Healthy Nuclei (%): 24%
  Population Hoechst High Intensity Objects (%): 32%
  Population Membrane Permeable-Phenotype (%): 66%
  Population Mitochondria Different-Phenotype (%): 13%
  Population Mitotic Cells (%): 5%
  Population Normal (%): 67%
  Population Pyknosed Nuclei (%): 32%
  Population Tubulin-Different-Phenotype (%): 66%
  Total Cell Count: 92
[12]
  Population Apoptotic (%): 80%
  Population Fragmented Nuclei (%): 27%
  Population Healthy Nuclei (%): 38%
  Population Hoechst High Intensity Objects (%): 31%
  Population Membrane Permeable-Phenotype (%): 19%
  Population Mitochondria Different-Phenotype (%): 58%
  Population Mitotic Cells (%): 19%
  Population Normal (%): 68%
  Population Pyknosed Nuclei (%): 33%
  Population Tubulin-Different-Phenotype (%): 55%
  Total Cell Count: 135
